Reference: ChEMBL document CHEMBL3994675, “Carbamylmethyl Mercaptoacetate Thioether: A Novel Scaffold for the Development of L1 Metallo-β-lactamase Inhibitors” (ACS Med Chem Lett, 2017)

Experiments:
[1] = Mixed-type inhibition of L1 (unknown origin) expressed in Escherichia coli BL21(DE3) using varying levels of cefazolin as substrate preincubated for 30 mins followed by substrate addition by Michaelis-Menten plot analysis
[2] = Inhibition of L1 (unknown origin) expressed in Escherichia coli BL21(DE3) at 100 uM using cefazolin as substrate preincubated for 30 mins followed by substrate addition by UV-Visible spectrophotometric method relative to control
Outline: (§1)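 Purified enzyme preincubated with 100 μM inhibitor in its enzyme-specific buffer, then substrate added: 50 μM cefazolin for IMP-1 and L1, 40 μM imipenem for ImiS. Hydrolysis followed by UV-vis spectrophotometry. Preincubation times of 3–60 min were tested. % inhibition = activity without inhibitor (100%) minus residual activity.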

[3] = Inhibition of IMP1 (unknown origin) expressed in Escherichia coli BL21(DE3) at 100 uM using cefazolin as substrate preincubated for 3 to 60 mins followed by substrate addition by UV-Visible spectrophotometric method; details: TDE = time-dependent effect; outline: as §1
[4] = Inhibition of L1 (unknown origin) expressed in Escherichia coli BL21(DE3) using cefazolin as substrate preincubated for 30 mins followed by substrate addition by UV-Visible spectrophotometric method
Outline: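 L1 IC50 measured in 30 mM Tris, pH 8.5, with cefazolin as substrate and inhibitor at 0.1–20 μM. Run in triplicate; mean ± SD reported.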

Escherichia coli [5] = test: Growth inhibition of Escherichia coli DH10B at 1024 ug/ml after 12 hrs macrodilution broth method; parameters: species or system K-12 substr. DH10B
Outline: (§2)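 Cefazolin MIC determined for E. coli DH10B carrying pBC SK(+)-L1 and for E. coli not expressing L1, with and without compound.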

[6] = Inhibition of L1 (unknown origin) expressed in Escherichia coli DH10B harboring pBC SK(+)-L1 assessed as potentiation of cefazolin-induced antibacterial activity by measuring cefazolin MIC at 1024 ug/ml after 12 hrs macrodilution broth method
Outline: (§3)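 Cefazolin MICs were read for E. coli DH10B carrying pBC SK(+)-L1 across a series of inhibitor concentrations. Cefazolin alone (no inhibitor) on the same strain served as the reference MIC. E. coli not expressing L1 was tested alongside as the susceptible comparator.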

[7] = Inhibition of ImiS (unknown origin) expressed in Escherichia coli BL21(DE3) at 100 uM using imipenem as substrate preincubated for 30 mins followed by substrate addition by UV-Visible spectrophotometric method relative to control; outline: as §1
[8] = Inhibition of L1 (unknown origin) expressed in Escherichia coli BL21(DE3) at 100 uM using cefazolin as substrate preincubated for 3 to 60 mins followed by substrate addition by UV-Visible spectrophotometric method relative to control; details: TDE = time-dependent effect; outline: as §1
[9] = Inhibition of ImiS (unknown origin) expressed in Escherichia coli BL21(DE3) at 100 uM using imipenem as substrate preincubated for 3 to 60 mins followed by substrate addition by UV-Visible spectrophotometric method relative to control; details: TDE = time-dependent effect; outline: as §1
Escherichia coli [10] = test: Growth inhibition of Escherichia coli DH10B harboring pBC SK(+)-L1 at 1024 ug/ml after 12 hrs macrodilution broth method; parameters: species or system K-12 substr. DH10B; outline: as §2
[11] = Inhibition of IMP1 (unknown origin) expressed in Escherichia coli BL21(DE3) at 100 uM using cefazolin as substrate preincubated for 30 mins followed by substrate addition by UV-Visible spectrophotometric method relative to control; outline: as §1
L929 = test: Cytotoxicity against mouse L929 cells assessed as reduction in cell viability up to 400 uM after 48 hrs by CCK assay; assay type: cell-based; details: l929, 48 h
Outline: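 L-929 mouse fibroblasts exposed to compound at 12.5, 25, 50, 100, 200 and 400 μM working concentrations; cell viability measured.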

[12] = Inhibition of L1 (unknown origin) expressed in Escherichia coli DH10B harboring pBC SK(+)-L1 assessed as potentiation of cefazolin-induced antibacterial activity by measuring cefazolin MIC at 256 ug/ml after 12 hrs macrodilution broth method; outline: as §3
[13] = Inhibition of L1 (unknown origin) expressed in Escherichia coli DH10B harboring pBC SK(+)-L1 assessed as potentiation of cefazolin-induced antibacterial activity by measuring cefazolin MIC at 128 ug/ml after 12 hrs macrodilution broth method; outline: as §3
[14] = Inhibition of L1 (unknown origin) expressed in Escherichia coli DH10B harboring pBC SK(+)-L1 assessed as potentiation of cefazolin-induced antibacterial activity by measuring cefazolin MIC at 64 ug/ml after 12 hrs macrodilution broth method; outline: as §3
[15] = Inhibition of L1 (unknown origin) expressed in Escherichia coli DH10B harboring pBC SK(+)-L1 assessed as potentiation of cefazolin-induced antibacterial activity by measuring cefazolin MIC at 4 ug/ml after 12 hrs macrodilution broth method; outline: as §3
[16] = Inhibition of L1 (unknown origin) expressed in Escherichia coli DH10B harboring pBC SK(+)-L1 assessed as potentiation of cefazolin-induced antibacterial activity by measuring cefazolin MIC at 16 ug/ml after 12 hrs macrodilution broth method; outline: as §3
[17] = Inhibition of L1 (unknown origin) expressed in Escherichia coli DH10B harboring pBC SK(+)-L1 assessed as potentiation of cefazolin-induced antibacterial activity by measuring cefazolin MIC at 512 ug/ml after 12 hrs macrodilution broth method; outline: as §3
[18] = Inhibition of L1 (unknown origin) expressed in Escherichia coli DH10B harboring pBC SK(+)-L1 assessed as potentiation of cefazolin-induced antibacterial activity by measuring cefazolin MIC at 32 ug/ml after 12 hrs macrodilution broth method; outline: as §3
[19] = Inhibition of L1 (unknown origin) expressed in Escherichia coli DH10B harboring pBC SK(+)-L1 assessed as potentiation of cefazolin-induced antibacterial activity by measuring fold reduction in cefazolin MIC at 1024 ug/ml after 12 hrs macrodilution broth method relative to cefazolin alone; outline: as §3
[20] = Inhibition of L1 (unknown origin) expressed in Escherichia coli DH10B harboring pBC SK(+)-L1 assessed as potentiation of cefazolin-induced antibacterial activity by measuring cefazolin MIC at 8 ug/ml after 12 hrs macrodilution broth method; outline: as §3
[21] = Chemical stability in pH 9 Tris buffer after 4 days by UV-Visible spectral analysis; assay type: physicochemical; details: pH 9, 96 h
Outline: (§4)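 Compounds incubated in aqueous solution at pH 5.0, 7.0 and 9.0 for 4 days; stability followed by UV-vis spectra.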

[22] = Chemical stability in pH 5 Tris buffer after 4 days by UV-Visible spectral analysis; assay type: physicochemical; details: pH 5, 96 h; outline: as §4
[23] = Chemical stability in pH 7 Tris buffer after 4 days by UV-Visible spectral analysis; assay type: physicochemical; details: pH 7, 96 h; outline: as §4

Row | Compound | inhibition [2] | inhibition [3] | IC50 [4] | growth inhibition (GI) (Escherichia coli [5]) | MIC [6] | inhibition [7] | inhibition [8] | inhibition [9] | growth inhibition (GI) (Escherichia coli [10]) | inhibition [11] | other results
1 | CCc1ccccc1NC(=O)CSCC(=O)[O-].[K+] | 92% | Tde | 590 nM | Non-Toxic | 16 µg/mL | 21% | Tde | Tde | Non-Toxic | 80% | Ki [1]: 3700 nM
2 | O=C([O-])CSCC(=O)Nc1ccc(C(=O)O)cc1.[K+] | 75% | Tde | 7500 nM | Non-Toxic | 16 µg/mL | 87% | Tde | Tde | Non-Toxic | 71% | –
3 | CC(C)(C)NC(=O)CSCC(=O)[O-].[K+] | 91% | Tde | 750 nM | Non-Toxic | 16 µg/mL | 21% | Tde | Tde | Non-Toxic | 69% | Activity (L929): Non-Toxic
4 | O=C([O-])CSCC(=O)Nc1ccccc1O.[K+] | 95% | Tde | 580 nM | Non-Toxic | 8 µg/mL | 74% | Tde | Tde | Non-Toxic | 40% | –
5 | CC(C)CNC(=O)CSCC(=O)[O-].[K+] | 78% | Tde | 3810 nM | Non-Toxic | 16 µg/mL | 23% | Tde | Tde | Non-Toxic | 59% | –
6 | O=C([O-])CSCC(=O)Nc1ccc(Cl)cc1.[K+] | 73% | Tde | 20000 nM | Non-Toxic | 16 µg/mL | 25% | Tde | Tde | Non-Toxic | 48% | –
7 | CCCCNC(=O)CSCC(=O)[O-].[K+] | 89% | Tde | 1230 nM | Non-Toxic | 16 µg/mL | 20% | Tde | Tde | Non-Toxic | 55% | –
8 | O=C([O-])CSCC(=O)Nc1cccc(Cl)c1.[K+] | 79% | Tde | 2010 nM | Non-Toxic | 16 µg/mL | 34% | Tde | Tde | Non-Toxic | 48% | Ki [1]: 31800 nM
9 | O=C([O-])CSCC(=O)Nc1ccccc1[N+](=O)[O-].[K+] | 77% | Tde | 4210 nM | Non-Toxic | 16 µg/mL | 21% | Tde | Tde | Non-Toxic | 44% | Activity (L929): Non-Toxic
10 | CCCCc1ccc(NC(=O)CSCC(=O)[O-])cc1.[K+] | 97% | Tde | 430 nM | Non-Toxic | 2 µg/mL | 29% | Tde | Tde | Non-Toxic | 64% | MIC [12]: 8 µg/mL; MIC [13]: 16 µg/mL; MIC [14]: 16 µg/mL; MIC [15]: 16 µg/mL; MIC [16]: 16 µg/mL; MIC [17]: 8 µg/mL; MIC [18]: 16 µg/mL; fold change (FC) [19]: 8; MIC [20]: 16 µg/mL
11 | O=C([O-])CSCC(=O)Nc1ccccc1.[K+] | 92% | Tde | 980 nM | Non-Toxic | 16 µg/mL | 18% | Tde | Tde | Non-Toxic | 43% | Activity (L929): Non-Toxic
12 | O=C([O-])CSCC(=O)NCc1ccccc1.[K+] | 97% | Tde | 460 nM | Non-Toxic | 16 µg/mL | 21% | Tde | Tde | Non-Toxic | 51% | –
13 | Cc1ccccc1NC(=O)CSCC(=O)[O-].[K+] | 95% | Tde | 460 nM | Non-Toxic | 16 µg/mL | 24% | Tde | Tde | Non-Toxic | 50% | –
14 | O=C([O-])CSCC(=O)Nc1ccc([N+](=O)[O-])cc1.[K+] | 71% | Tde | > 20000 nM | Non-Toxic | 2 µg/mL | 85% | Tde | Tde | Non-Toxic | 45% | MIC [12]: 8 µg/mL; MIC [13]: 8 µg/mL; MIC [14]: 16 µg/mL; MIC [15]: 16 µg/mL; MIC [16]: 16 µg/mL; MIC [17]: 8 µg/mL; MIC [18]: 16 µg/mL; fold change (FC) [19]: 8; MIC [20]: 16 µg/mL
15 | O=C([O-])CSCC(=O)Nc1ccccc1Cl.[K+] | 80% | Tde | 1040 nM | Non-Toxic | 16 µg/mL | 39% | Tde | Tde | Non-Toxic | 53% | Stability [21]: Unstable; Stability [22]: Unstable; Stability [23]: Unstable
